Measured values from ChEMBL document CHEMBL1131139, “Synthesis and antibacterial activity of ketolides (6-O-methyl-3-oxoerythromycin derivatives): a new class of antibacterials highly potent against macrolide-resistant and -susceptible respiratory pathogens” (1998).
≈ marks a conversion by molar mass, not a printed value.

Experiments:
Assay type in all cases: functional
[1] = tested on: Escherichia coli; experiment: In vitro inhibitory activity against Escherichia coli (250 UC5)
How it was run: (§1)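 Two-fold agar dilution on Mueller-Hinton agar (pH 7.4). Inoculum from overnight plate cultures suspended in Mueller-Hinton broth, adjusted to 10^9 CFU/mL, diluted 1:200 and spotted by multipoint inoculator at about 10^4 CFU/spot. Plates incubated 37 °C for 20 h. MIC taken as lowest concentration with no visible growth.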

[2] = tested on: Staphylococcus aureus; experiment: In vitro inhibitory activity against Staphylococcus aureus (EryRi 011GO25i); how it was run: as §1
[3] = tested on: Staphylococcus aureus; experiment: In vitro inhibitory activity against Staphylococcus aureus (EryRc 011CB20); how it was run: as §1
[4] = tested on: Staphylococcus epidermidis; experiment: In vitro inhibitory activity against Staphylococcus epidermidis (EryRi 012GO11i); how it was run: as §1
[5] = tested on: Staphylococcus aureus; experiment: In vitro inhibitory activity against Staphylococcus aureus (011UC4); how it was run: as §1
[6] = tested on: Streptococcus pyogenes; experiment: In vitro inhibitory activity against Streptococcus pyogenes (02A1UC1); how it was run: as §1
[7] = tested on: Streptococcus pneumoniae; experiment: In vitro inhibitory activity against Streptococcus pneumoniae (EryRi 030SJ5i); how it was run: as §1
[8] = tested on: Haemophilus influenzae; experiment: In vitro inhibitory activity against Haemophilus influenzae (351CB12); how it was run: as §1
[9] = tested on: Haemophilus influenzae; experiment: In vitro inhibitory activity against Haemophilus influenzae (351HT3); how it was run: as §1
[10] = tested on: Streptococcus pneumoniae; experiment: In vitro inhibitory activity against Streptococcus pneumoniae (032UC1); how it was run: as §1
[11] = tested on: Streptococcus pneumoniae; experiment: In vitro inhibitory activity against Streptococcus pneumoniae (EryRc 030SJ1); how it was run: as §1

Row | MIC [1] | MIC [2] | MIC [3] | MIC [4] | MIC [5] | MIC [6] | MIC [7] | MIC [8] | MIC [9] | MIC [10] | MIC [11] | Structure (SMILES)
1 | 40 µg/mL (≈ 58.3 µM) | 2.5 µg/mL (≈ 3.64 µM) | 40 µg/mL (≈ 58.3 µM) | 0.6 µg/mL (≈ 0.875 µM) | 0.15 µg/mL (≈ 0.219 µM) | 0.04 µg/mL (≈ 0.0583 µM) | 0.3 µg/mL (≈ 0.437 µM) | 0.6 µg/mL (≈ 0.875 µM) | 2.5 µg/mL (≈ 3.64 µM) | 0.08 µg/mL (≈ 0.117 µM) | 0.3 µg/mL (≈ 0.437 µM) | CC[C@H]1OC(=O)[C@H](C)C(=O)[C@H](C)[C@@H](O[C@@H]2O[C@H](C)C[C@H](N(C)C)[C@H]2O)[C@](C)(OC)C[C@@H](C)/C(=N\O[C@@H]2CCCNC2)[C@H](C)[C@@H](O)[C@]1(C)O
2 | 40 µg/mL (≈ 58.3 µM) | 2.5 µg/mL (≈ 3.64 µM) | 40 µg/mL (≈ 58.3 µM) | 5 µg/mL (≈ 7.29 µM) | 0.6 µg/mL (≈ 0.875 µM) | 0.04 µg/mL (≈ 0.0583 µM) | 2.5 µg/mL (≈ 3.64 µM) | 10 µg/mL (≈ 14.6 µM) | 40 µg/mL (≈ 58.3 µM) | 20 µg/mL (≈ 29.2 µM) | 0.3 µg/mL (≈ 0.437 µM) | CC[C@H]1OC(=O)[C@H](C)C(=O)[C@H](C)[C@@H](O[C@@H]2O[C@H](C)C[C@H](N(C)C)[C@H]2O)[C@](C)(OC)C[C@@H](C)/C(=N\OCCN2CCC2)[C@H](C)[C@@H](O)[C@]1(C)O
3 | 40 µg/mL (≈ 49.4 µM) | 2.5 µg/mL (≈ 3.09 µM) | 40 µg/mL (≈ 49.4 µM) | 5 µg/mL (≈ 6.17 µM) | 0.15 µg/mL (≈ 0.185 µM) | 0.04 µg/mL (≈ 0.0494 µM) | 0.15 µg/mL (≈ 0.185 µM) | 1.2 µg/mL (≈ 1.48 µM) | 5 µg/mL (≈ 6.17 µM) | 0.02 µg/mL (≈ 0.0247 µM) | 0.6 µg/mL (≈ 0.741 µM) | CC[C@H]1OC(=O)[C@H](C)C(=O)[C@H](C)[C@@H](O[C@@H]2O[C@H](C)C[C@H](N(C)C)[C@H]2O)[C@](C)(OC)C[C@@H](C)/C(=N\OC2CCCN(CCCC3CCCCC3)C2)[C@H](C)[C@@H](O)[C@]1(C)O (some centres undefined)
4 | 40 µg/mL (≈ 53.6 µM) | 0.15 µg/mL (≈ 0.201 µM) | 40 µg/mL (≈ 53.6 µM) | 0.15 µg/mL (≈ 0.201 µM) | 0.08 µg/mL (≈ 0.107 µM) | 0.02 µg/mL (≈ 0.0268 µM) | 0.15 µg/mL (≈ 0.201 µM) | 1.2 µg/mL (≈ 1.61 µM) | 1.2 µg/mL (≈ 1.61 µM) | 0.02 µg/mL (≈ 0.0268 µM) | 5 µg/mL (≈ 6.7 µM) | CC[C@H]1OC(=O)[C@H](C)C(=O)[C@H](C)[C@@H](O[C@@H]2O[C@H](C)C[C@H](N(C)C)[C@H]2O)[C@](C)(OC)C[C@@H](C)C(=O)[C@H](C)[C@H]2N(NCCCc3ccccc3)C(=O)O[C@]12C
5 | 40 µg/mL (≈ 57.7 µM) | 40 µg/mL (≈ 57.7 µM) | 40 µg/mL (≈ 57.7 µM) | 40 µg/mL (≈ 57.7 µM) | 2.5 µg/mL (≈ 3.61 µM) | 0.6 µg/mL (≈ 0.866 µM) | 40 µg/mL (≈ 57.7 µM) | 40 µg/mL (≈ 57.7 µM) | 40 µg/mL (≈ 57.7 µM) | 0.3 µg/mL (≈ 0.433 µM) | 40 µg/mL (≈ 57.7 µM) | CC[C@H]1OC(=O)[C@H](C)C(=O)[C@H](C)[C@@H](O[C@@H]2O[C@H](C)C[C@H](N(C)C)[C@H]2O)[C@](C)(OC)C[C@@H](C)/C(=N\OCc2ccccc2)[C@H](C)[C@@H](O)[C@]1(C)O
6 | 40 µg/mL (≈ 53.8 µM) | 1.2 µg/mL (≈ 1.62 µM) | 40 µg/mL (≈ 53.8 µM) | 0.6 µg/mL (≈ 0.808 µM) | 0.3 µg/mL (≈ 0.404 µM) | 0.04 µg/mL (≈ 0.0538 µM) | 1.2 µg/mL (≈ 1.62 µM) | 10 µg/mL (≈ 13.5 µM) | 20 µg/mL (≈ 26.9 µM) | 10 µg/mL (≈ 13.5 µM) | 0.6 µg/mL (≈ 0.808 µM) | CC[C@H]1OC(=O)[C@H](C)C(=O)[C@H](C)[C@@H](O[C@@H]2O[C@H](C)C[C@H](N(C)C)[C@H]2O)[C@](C)(OC)C[C@@H](C)/C(=N\OCCNCCN2CCCC2)[C@H](C)[C@@H](O)[C@]1(C)O
7 | 40 µg/mL (≈ 57.9 µM) | 2.5 µg/mL (≈ 3.62 µM) | 40 µg/mL (≈ 57.9 µM) | 1.2 µg/mL (≈ 1.74 µM) | 1.2 µg/mL (≈ 1.74 µM) | 0.15 µg/mL (≈ 0.217 µM) | 10 µg/mL (≈ 14.5 µM) | 40 µg/mL (≈ 57.9 µM) | 40 µg/mL (≈ 57.9 µM) | 0.15 µg/mL (≈ 0.217 µM) | 40 µg/mL (≈ 57.9 µM) | CC[C@H]1OC(=O)[C@H](C)C(=O)[C@H](C)[C@@H](O[C@@H]2O[C@H](C)C[C@H](N(C)C)[C@H]2O)[C@](C)(OC)C[C@@H](C)/C(=N/OCOCCOC)[C@H](C)[C@@H](O)[C@]1(C)O
8 | 40 µg/mL (≈ 68.1 µM) | 40 µg/mL (≈ 68.1 µM) | 40 µg/mL (≈ 68.1 µM) | 5 µg/mL (≈ 8.51 µM) | 0.3 µg/mL (≈ 0.51 µM) | 0.6 µg/mL (≈ 1.02 µM) | 40 µg/mL (≈ 68.1 µM) | 20 µg/mL (≈ 34 µM) | 20 µg/mL (≈ 34 µM) | 0.15 µg/mL (≈ 0.255 µM) | 40 µg/mL (≈ 68.1 µM) | CC[C@H]1OC(=O)[C@H](C)C(=O)[C@H](C)[C@@H](O[C@@H]2O[C@H](C)C[C@H](N(C)C)[C@H]2O)[C@](C)(OC)C[C@@H](C)C(=O)[C@H](C)[C@@H](O)[C@]1(C)O
9 | 40 µg/mL (≈ 59.4 µM) | 1.2 µg/mL (≈ 1.78 µM) | 40 µg/mL (≈ 59.4 µM) | 20 µg/mL (≈ 29.7 µM) | 0.08 µg/mL (≈ 0.119 µM) | 0.01 µg/mL (≈ 0.0148 µM) | 0.15 µg/mL (≈ 0.223 µM) | 20 µg/mL (≈ 29.7 µM) | 20 µg/mL (≈ 29.7 µM) | 0.15 µg/mL (≈ 0.223 µM) | 2.5 µg/mL (≈ 3.71 µM) | CC[C@H]1OC(=O)[C@H](C)C(=O)[C@H](C)[C@@H](O[C@@H]2O[C@H](C)C[C@H](N(C)C)[C@H]2O)[C@](C)(OC)C[C@@H](C)/C(=N\OCCN(C)C)[C@H](C)[C@@H](O)[C@]1(C)O
